Where two headings read alike, the source gives them in different places.
Experiments:
DOP receptor [1] = molecular target: T1, DOP receptor (Homo sapiens, UniProt P41143); assay: Competitive inhibition of 3H-diprenorphine binding at the DOP receptor; settings: 3H-diprenorphine 0.3 nM
MOP receptor [2] = molecular target: T2, MOP receptor (Homo sapiens, UniProt P35372); assay: Competitive inhibition of 3H-diprenorphine binding at the MOP receptor; settings: 3H-diprenorphine 0.3 nM
hKOP receptor [3] = molecular target: T3, hKOP receptor (Homo sapiens, UniProt P41145); assay: BRET-based arrestin3 recruitment assay, hKOP-RLuc8 with arrestin3-mVenus; format: cell-based; settings: Potency for arrestin3 recruitment at hKOP receptor, 5 min after ligand
In short: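 HEK293T cells transfected with polyethylenimine (1:3) using 0.2 µg hKOP receptor with C-terminal RLuc8, 15 µg human arrestin3-mVenus and 4.8 µg empty vector (20 µg total), grown in DMEM/10% FBS. Assayed 48 h post-transfection: cells resuspended in PBS, ~200,000/well, 5 µM coelenterazine H, then ligand 5 min later.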

MOP receptor [4] = molecular target: T2, MOP receptor; assay: BRET-based G protein; format: cell-based
DOP receptor [5] = molecular target: T1, DOP receptor; assay: BRET-based G protein; format: cell-based
hKOP receptor [6] = molecular target: T3, hKOP receptor; format: binding
hKOP receptor [7] = molecular target: T3, hKOP receptor; assay: BRET-based G protein; format: cell-based; settings: relative to EKC

Row | Compound | Ki (DOP receptor [1]; Ki DOP, means ± S.E.M. (n=3)) | Ki (MOP receptor [2]; Ki MOP, means ± S.E.M. (n=3)) | EC50 (hKOP receptor [3]) | Agonistic activity at the MOP receptor, in words (MOP receptor [4]) | EC50 (DOP receptor [5]) | Agonistic activity at the DOP receptor, in words (DOP receptor [5]; BRET) | Ki (hKOP receptor [6]) | Agonistic activity (GαoB activation) at hKOP receptor, in words (hKOP receptor [7]) | EC50 (DOP receptor [5]; read-out: Potency for G protein activation at the DOP receptor, BRET) | Ki (DOP receptor [1]; Ki at the DOP receptor, reference ligand) | Ki (MOP receptor [2]; Ki at the MOP receptor, reference ligand) | Inhibition of 3H-diprenorphine binding (primary testing) (hKOP receptor [6]; 100 µM compound, 3H-diprenorphine 0.3 nM)
1 | O=C(CN1CCCC1C(=O)Nc1nccs1)Nc1cccc(F)c1 (centres unmarked) [MCKK-17R, 1-(2-(3-fluorophenylamino)-2-oxoethyl)-N-(thiazol-2-yl)pyrrolidine-2-carboxamide] | 290 µM | 510 µM | > 1000 µM | Neither the racemic nor the MCKK-17 stereoisomers displayed significant activity | > 1000 µM | most active enantiomer at the DOP receptor | – | – | – | – | – | –
2 | O=C(CN1CCCC1C(=O)Nc1nccs1)Nc1cccc(F)c1 (centres unmarked) [MCKK-17S, 1-(2-(3-fluorophenylamino)-2-oxoethyl)-N-(thiazol-2-yl)pyrrolidine-2-carboxamide] | > 10000 µM | > 10000 µM | 120 ± 47 µM | Neither the racemic nor the MCKK-17 stereoisomers displayed significant activity | – | did not significantly activate the DOP receptor | 120 µM | full agonism relative to EKC | > 1000 µM | – | – | –
3 | CC[C@]12CCN(CC3CC3)[C@H](C(=O)c3ccc(O)cc31)[C@@H]2C [EKC, ethylketocyclazocine, reference compound] | – | – | – | – | – | – | – | – | – | 0.25 ± 0.031 µM | 0.17 ± 0.1 µM | –
4 | O=C(CN1CCCC1C(=O)Nc1nccs1)Nc1cccc(F)c1 (racemic) [MCKK-17, 1-(2-(3-fluorophenylamino)-2-oxoethyl)-N-(thiazol-2-yl)pyrrolidine-2-carboxamide] | – | – | 160 ± 38 µM | Neither the racemic nor the MCKK-17 stereoisomers displayed significant activity | > 1000 µM | – | – | – | – | – | – | partially but significantly inhibited

Reference: publication PMC3702663 (Journal of chemical information and modeling, 2013)
